Measured values reported in ChEMBL document CHEMBL1157145, “Cytotoxic activity of proflavine diureas: synthesis, antitumor, evaluation and DNA binding properties of 1',1''-(acridin-3,6-diyl)-3',3''-dialkyldiureas” (Bioorg Med Chem, 2008).
Activity calls are given as the source filed them. No cut-off for these calls is given here.

Assays:
HeLa [1] = assay: Cell cycle arrest in human HeLa cells assessed as accumulation at G2/M phase at 3.50 uM after 24 hrs; assay type: functional
How it was run: (§1)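 Cells seeded at 8 · 10^5 per 60 mm dish, allowed to settle 24 h (37 °C, 5% CO2), then exposed to the drug for 24 or 48 h. Adherent plus floating cells (5 · 10^5) were fixed in cold 70% ethanol at −20 °C overnight, treated with RNase A (100 µg/mL) and stained with propidium iodide (20 µg/mL) in Vindelov's solution for 30 min at RT. Flow cytometry used 488 nm excitation, FL-2 at 585 ± 21 nm, and histograms were modelled for G0/G1, S and G2/M fractions.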

HeLa [2] = assay: Cytotoxicity against human HeLa cells after 48 hrs by MTT assay; assay type: functional, cell-based
HCT-116 [3] = assay: Antiproliferative activity against human HCT116 cells assessed as decrease in total cell population at 4.80 uM after 48 hrs; assay type: functional; parameters: scale not given: the % may be the effect or the level left
How it was run: (§2)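 Cells seeded (8 · 10^5 per 60 mm dish), allowed to settle 24 h at 37 °C, 5% CO2, then treated with a single concentration for 24 or 48 h. Adherent and floating cells counted by Coulter counter. Total cell number given as % of untreated control; floating cells as % of total cell number.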

HeLa [4] = assay: Cytotoxicity against human HeLa cells after 72 hrs by MTT assay; assay type: functional, cell-based
HeLa [5] = assay: Cell cycle arrest in human HeLa cells assessed as accumulation at S phase at 3.50 uM after 24 hrs; assay type: functional; how it was run: as §1
HCT-116 [6] = assay: Induction of DNA fragmentation in human HCT116 cells after 24 hrs; assay type: functional, cell-based
How it was run: (§3)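 HCT-116 cells were treated for 24 or 48 h. Adherent and floating cells (5 × 10^5) were pooled, fixed in cold 70% ethanol and held overnight at −20 °C. Samples were treated with RNase A (100 µg/mL) and stained with propidium iodide (20 µg/mL) in Vindelov's solution for 30 min at RT. Flow cytometry used 488 nm excitation with emission at 585 nm. Subdiploid (subG0/G1) particles were scored on a logarithmic scale, with debris gated out on FSC × SSC.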

HeLa [7] = assay: Cell cycle arrest in human HeLa cells assessed as accumulation at S phase at 3.50 uM after 48 hrs; assay type: functional; how it was run: as §1
HCT-116 [8] = assay: Cytotoxicity against human HCT116 cells after 72 hrs by MTT assay; assay type: functional, cell-based; details: Homo sapiens, HCT-116, 72 h
HCT-116 [9] = assay: Antiproliferative activity against human HCT116 cells assessed as increase of floating cells in total cell population at 4.80 uM after 48 hrs; assay type: functional; how it was run: as §2
HeLa [10] = assay: Antiproliferative activity against human HeLa cells assessed as decrease in total cell population at 3.50 uM after 24 hrs; assay type: functional; parameters: scale not given: the % may be the effect or the level left; how it was run: as §2
HeLa [11] = assay: Cell cycle arrest in human HeLa cells assessed as accumulation at G2/M phase at 3.50 uM after 48 hrs; assay type: functional; how it was run: as §1
HeLa [12] = assay: Antiproliferative activity against human HeLa cells assessed as decrease in total cell population at 3.50 uM after 48 hrs; assay type: functional; parameters: scale not given: the % may be the effect or the level left; how it was run: as §2
HCT-116 [13] = assay: Cytotoxicity against human HCT116 cells after 48 hrs by MTT assay; assay type: functional, cell-based; details: HCT-116, 48 h
HCT-116 [14] = assay: Cell cycle arrest in human HCT116 cells assessed as accumulation at G2/M phase at 4.80 uM after 48 hrs; assay type: functional; how it was run: as §1
HeLa [15] = assay: Induction of apoptosis in human HeLa cells at 3.50 uM after 24 hrs; assay type: functional
How it was run: (§4)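 After 24 or 48 h of drug exposure, all cells were collected, combining trypsinised adherent cells with floating cells from the medium. Cells (1 × 10^6) were fixed in cold 70% ethanol overnight at −20 °C and stained with DAPI (10 µg/mL) for 30 min in the dark at RT. Under fluorescence microscopy, 300 cells per sample were scored, with condensed or fragmented nuclei counted as apoptotic.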

HeLa [16] = assay: Induction of apoptosis in human HeLa cells at 3.50 uM after 48 hrs; assay type: functional; how it was run: as §4
DNA [17] = assay: Binding affinity to calf thymus DNA at 50 uM by circular dichroism spectrophotometric titration; assay type: nucleic-acid assay; details: Bos taurus
HCT-116 [18] = assay: Induction of apoptosis in human HCT116 cells at 4.80 uM after 24 hrs; assay type: functional; how it was run: as §4
HCT-116 [19] = assay: (§5) Cell cycle arrest in human HCT116 cells assessed as accumulation at G0/G1 phase at 4.80 uM after 48 hrs; assay type: functional
How it was run: (§6)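 Adherent plus floating cells (5 · 10^5) collected 24 or 48 h after treatment, fixed in cold 70% ethanol at −20 °C overnight, washed in PBS. RNase A (100 µg/mL) and propidium iodide (20 µg/mL) in Vindelov's solution, 30 min at RT. Flow cytometry with 488 nm excitation, emission 585 ± 21 nm; % cells per cycle phase from DNA content histograms.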

HeLa [20] = assay: Antiproliferative activity against human HeLa cells assessed as increase of floating cells in total cell population at 3.50 uM after 48 hrs; assay type: functional; how it was run: as §2
HeLa [21] = assay: Antiproliferative activity against human HeLa cells assessed as increase of floating cells in total cell population at 3.50 uM after 24 hrs; assay type: functional; how it was run: as §2
HCT-116 [22] = assay: Induction of apoptosis in human HCT116 cells at 4.80 uM after 48 hrs; assay type: functional; how it was run: as §4
HCT-116 [23] = assay: as §5; assay type: functional; how it was run: as §6; remark: listed apart in the source
HeLa [24] = assay: Cell cycle arrest in human HeLa cells assessed as accumulation at G0/G1 phase at 3.50 uM after 48 hrs; assay type: functional; how it was run: as §1
HeLa [25] = assay: Cell cycle arrest in human HeLa cells assessed as accumulation at G0/G1 phase at 3.50 uM after 24 hrs; assay type: functional; how it was run: as §1
HCT-116 [26] = assay: Induction of DNA fragmentation in human HCT116 cells after 48 hrs; assay type: functional, cell-based; how it was run: as §3
HCT-116 [27] = assay: Cell cycle arrest in human HCT116 cells assessed as accumulation at S phase at 4.80 uM after 48 hrs; assay type: functional; how it was run: as §1
HCT-116 [28] = assay: Antiproliferative activity against human HCT116 cells assessed as increase of floating cells in total cell population at 4.80 uM after 24 hrs; assay type: functional; how it was run: as §2
HCT-116 [29] = assay: Antiproliferative activity against human HCT116 cells assessed as decrease in total cell population at 4.80 uM after 24 hrs; assay type: functional; parameters: scale not given: the % may be the effect or the level left; how it was run: as §2
DNA [30] = assay: Binding affinity to calf thymus DNA at 4 uM by fluorescence spectrophotometric titration; assay type: nucleic-acid assay; details: Bos taurus
How it was run: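 ctDNA sonicated in TE buffer, concentration taken from A260 and given in base pairs. Compound (4 µM) in 0.01 M Tris, pH 7.4, 25 °C titrated with ctDNA (0–55 µM bp) until spectra stopped changing. Excitation 424 nm, slit widths 10 nm; binding constant derived from the change in emission.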

[31] = in the assay text read “after 24 hrs” for “after 48 hrs”

**Q.** Which results are given for `CCCCCCNC(=O)Nc1ccc2cc3ccc(NC(=O)NCCCCCC)cc3nc2c1.Cl`?
**A.** Activity (HeLa [1]): 13.24%; IC50 (HeLa [2]): 3.49 µM; Activity (HCT-116 [3]): 19.84%; IC50 (HeLa [4]): 3.7 µM; Activity (HeLa [5]): 27.08%; Activity (HCT-116 [6]): Active; Activity (HeLa [7]): 21.55%; IC50 (HCT-116 [8]): 3.09 µM; Activity (HCT-116 [9]): 88.55%; Activity (HeLa [10]): 87.42%; Activity (HeLa [11]): 11.88%; Activity (HeLa [12]): 91.16%; IC50 (HCT-116 [13]): 4.76 µM; Activity (HCT-116 [14]): 41.06%; Activity (HCT-116 [14]; [31]): 45.1%; Activity (HeLa [15]): 0.75%; Activity (HeLa [16]): 1%; Activity (DNA [17]): Active; Activity (HCT-116 [18]): 5.67%; Activity (HCT-116 [19]): 36%; Activity (HeLa [20]): 4.41%; Activity (HeLa [21]): 4.21%; Activity (HCT-116 [22]): 12.67%; Activity (HCT-116 [23]): 35.98%; Activity (HeLa [24]): 66.57%; Activity (HeLa [25]): 59.69%; Activity (HCT-116 [26]): Active; Activity (HCT-116 [27]): 22.97%; Activity (HCT-116 [27]; [31]): 21.38%; Activity (HCT-116 [28]): 77.94%; Activity (HCT-116 [29]): 48.1%; K (DNA [30]): 0.9 ×10⁵ /M
